From ChEMBL document CHEMBL1132574, “Metallopeptidase inhibitors of tetanus toxin: A combinatorial approach” (J Med Chem, 1999)

The molecules below were run against T1, Tetanus toxin (Clostridium tetani (strain Massachusetts / E88), UniProt P04958) (assay: Inhibition of tetanus neurotoxin (TeNt)).
T1 sequence (P04958 whole entry): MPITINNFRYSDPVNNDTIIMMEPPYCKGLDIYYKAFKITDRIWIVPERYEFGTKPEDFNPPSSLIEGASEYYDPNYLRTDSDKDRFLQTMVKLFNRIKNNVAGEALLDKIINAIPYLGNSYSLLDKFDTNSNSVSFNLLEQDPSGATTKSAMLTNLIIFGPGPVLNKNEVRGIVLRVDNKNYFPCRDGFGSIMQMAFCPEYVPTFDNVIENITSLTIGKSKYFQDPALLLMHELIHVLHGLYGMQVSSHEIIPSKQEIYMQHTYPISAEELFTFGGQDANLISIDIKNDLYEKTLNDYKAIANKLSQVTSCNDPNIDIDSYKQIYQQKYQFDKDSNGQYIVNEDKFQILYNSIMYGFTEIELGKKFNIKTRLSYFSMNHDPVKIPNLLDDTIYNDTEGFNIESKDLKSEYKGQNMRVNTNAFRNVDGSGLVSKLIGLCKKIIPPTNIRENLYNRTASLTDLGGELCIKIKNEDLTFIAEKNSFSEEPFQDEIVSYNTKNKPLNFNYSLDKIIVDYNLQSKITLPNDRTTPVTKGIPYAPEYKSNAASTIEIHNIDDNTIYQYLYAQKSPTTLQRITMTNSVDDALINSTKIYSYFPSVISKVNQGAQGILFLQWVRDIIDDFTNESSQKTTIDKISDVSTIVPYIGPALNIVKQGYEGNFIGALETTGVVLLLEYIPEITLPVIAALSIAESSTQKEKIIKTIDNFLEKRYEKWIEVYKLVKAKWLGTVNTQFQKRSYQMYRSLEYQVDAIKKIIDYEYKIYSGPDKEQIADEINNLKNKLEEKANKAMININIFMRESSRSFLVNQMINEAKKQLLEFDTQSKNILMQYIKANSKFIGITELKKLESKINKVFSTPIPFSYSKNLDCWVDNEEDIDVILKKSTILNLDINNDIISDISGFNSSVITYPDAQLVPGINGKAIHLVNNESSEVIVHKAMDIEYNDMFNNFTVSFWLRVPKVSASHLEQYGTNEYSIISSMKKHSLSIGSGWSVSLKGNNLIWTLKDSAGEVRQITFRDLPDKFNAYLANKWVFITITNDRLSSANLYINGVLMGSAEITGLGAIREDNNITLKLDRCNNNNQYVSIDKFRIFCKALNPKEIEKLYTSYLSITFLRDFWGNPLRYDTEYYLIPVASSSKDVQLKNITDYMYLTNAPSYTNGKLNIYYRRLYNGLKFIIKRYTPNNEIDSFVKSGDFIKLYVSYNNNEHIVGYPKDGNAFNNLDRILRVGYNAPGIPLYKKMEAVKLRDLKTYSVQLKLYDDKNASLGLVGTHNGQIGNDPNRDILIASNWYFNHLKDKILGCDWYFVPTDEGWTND
Summary of the method: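 TeNt metallopeptidase activity on the fluorescent substrate [Pya⁸⁸]S39-88 (40, 50, 66, 100, 200 μM) in 20 mM Hepes pH 7.4, 100 mM NaCl, 0.1 mM DTT at 37 °C. Inhibitor absent or at 1, 10, 33, 100 μM. Rate read by RP-HPLC as the appearance of fluorescent product [Pya⁸⁸]S77-88. Lineweaver–Burk analysis; mean of three independent experiments in triplicate.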

Compound	Ki
N[C@@H](CCS(N)(=O)=O)[C@@H](S)C(=O)N[C@@H](Cc1ccc(O)cc1)C(=O)N[C@@H](Cc1c[nH]cn1)C(=O)O	5 µM
N[C@@H](CCS(N)(=O)=O)[C@@H](S)C(=O)N[C@@H](Cc1ccc(O)cc1)C(=O)N[C@@H](Cc1cnc[nH]1)C(=O)NCc1ccccc1	3.9 µM
NC(=O)CC[C@@H](N)CS	250 µM
N[C@@H](CS)CCS(N)(=O)=O	100 µM
N[C@@H](CCS(N)(=O)=O)[C@H](S)C(=O)N[C@@H](Cc1ccc(O)cc1)C(=O)N[C@@H](Cc1c[nH]cn1)C(=O)O	15 µM
N[C@@H](CCS(N)(=O)=O)[C@H](S)C(=O)N[C@@H](Cc1ccc(O)cc1)C(=O)N[C@@H](Cc1c[nH]cn1)C(=O)NCc1ccccc1	6.8 µM
NC(CS)c1cccc(S(N)(=O)=O)c1 (stereo not drawn)	35 µM
N[C@@H](c1cccc(S(N)(=O)=O)c1)[C@@H](S)C(=O)N[C@@H](Cc1ccc(O)cc1)C(=O)N[C@@H](Cc1c[nH]cn1)C(=O)NCc1ccccc1	3 µM
N[C@H](c1cccc(S(N)(=O)=O)c1)[C@@H](S)C(=O)N[C@@H](Cc1ccc(O)cc1)C(=O)N[C@@H](Cc1c[nH]cn1)C(=O)NCc1ccccc1	6 µM
N[C@@H](c1cccc(S(N)(=O)=O)c1)[C@H](S)C(=O)N[C@@H](Cc1ccc(O)cc1)C(=O)N[C@@H](Cc1c[nH]cn1)C(=O)NCc1ccccc1	9.6 µM
N[C@H](c1cccc(S(N)(=O)=O)c1)[C@H](S)C(=O)N[C@@H](Cc1ccc(O)cc1)C(=O)N[C@@H](Cc1c[nH]cn1)C(=O)NCc1ccccc1	4 µM
C[C@@H](O)[C@H](NC(=O)[C@H](CCC(=O)O)NC(=O)[C@@H](Cc1ccccc1)NC(=O)C(S)[C@@H](N)CCC(=O)ON)C(=O)O (mixture of isomers)	100 µM
C[C@@H](O)[C@H](NC(=O)[C@H](CCC(=O)O)NC(=O)[C@@H](Cc1ccccc1)NC(=O)C(S)[C@@H](N)CCC(=O)ON)C(=O)N[C@@H](CO)C(=O)O (mixture of isomers)	80 µM
